For 7 molecules, MIC90 results are on record in ChEMBL document CHEMBL4041463, “Pyrazolo[1,5-a]pyridine-3-carboxamide hybrids: Design, synthesis and evaluation of anti-tubercular activity” (Eur J Med Chem, 2017).

Usually MIC90 stands for the lowest concentration that inhibits either 90% of growth or 90% of the strains tested, depending on the study.

Values after ≈ are worked out from the molar mass of the structure shown. Bounds are passed on as bounds.

The experiment concerns Mycobacterium tuberculosis. Description: Antitubercular activity against Mycobacterium tuberculosis H37Rv measured on day 7 post dose by microplate alamar blue assay. In kind it is functional. The conditions noted are these: 168 h. In a few lines:
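MABA against H37Rv in 7H12 medium, two-fold dilutions, final 0.05–5 or 0.004–1 µg/mL (DMSO stocks 5 or 2 mg/mL). Inoculum 2×10⁵ cfu/mL, 37 °C. On day 7, Tween 80 and Alamar Blue added; fluorescence (ex 530/em 590) read after 16–24 h. MIC = interpolated lowest concentration giving ≥90% fluorescence reduction versus bacteria-only controls. INH and RIF as controls.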
On the technique in general: Resazurin is reduced to fluorescent resorufin, in cell work by metabolically active cells.
With `NNC(=O)c1ccncc1` [ISONIAZID], the MIC90 is 0.1 µg/mL (≈ 0.729 µM).
Under `Cc1ccn2nc(C)c(C(=O)NCc3ccc(OC(F)(F)F)cc3)c2c1` stands 0.91 µg/mL (≈ 2.5 µM); under `CCc1nn2ccc(Cl)cc2c1C(=O)NCc1ccc(-c2ccc(OC(F)(F)F)cc2)nc1`, 0.2 µg/mL (≈ 0.421 µM); under `CCc1nn2ccc(Cl)cc2c1C(=O)NC/C=C(\C)CCC=C(C)C`, 0.17 µg/mL (≈ 0.472 µM).
Under `Cc1ccn2nc(C)c(C(=O)NCc3ccc(N4CCC(Oc5ccc(OC(F)(F)F)cc5)CC4)cc3)c2c1` stands 0.006 µg/mL (≈ 0.0111 µM); under `CO[C@H]1/C=C/O[C@@]2(C)Oc3c(C)c(O)c4c(O)c(c(/C=N/N5CCN(C)CC5)c(O)c4c3C2=O)NC(=O)/C(C)=C\C=C\[C@H](C)[C@H](O)[C@@H](C)[C@@H](O)[C@@H](C)[C@H](OC(C)=O)[C@@H]1C` [RIFAMPIN], 0.003 µg/mL (≈ 0.00365 µM).
Under `CCc1nn2ccc(Cl)cc2c1C(=O)NCC1CCN(CC23CC4CC(CC(C4)C2)C3)CC1` stands > 1 µg/mL.
